# Reference: ChEMBL document CHEMBL5247575 (J Med Chem, 2018)
# Tested on: Acinetobacter baumannii
# Assay: Synergistic antibacterial activity against Acinetobacter baumannii PR440 producing OXA-23/24/40 assessed as cefepime MIC at 4 ug/ml by broth microdilution method
# Format: functional
# Conditions: dose 4 µg/ml
row,SMILES,MIC
1,N#C[C@@H]1CC[C@@H]2CN1C(=O)N2OS(=O)(=O)[O-].[Na+],16 µg/mL

# Tested on: Pseudomonas aeruginosa
# Assay: Synergistic antibacterial activity against Pseudomonas aeruginosa CL232 assessed as meropenem MIC at 8 ug/ml by broth microdilution method
# Format: functional
# Conditions: dose 8 µg/ml
row,SMILES,MIC
1,N#C[C@@H]1CC[C@@H]2CN1C(=O)N2OS(=O)(=O)[O-].[Na+],> 16 µg/mL

# Tested on: Acinetobacter baumannii
# Assay: Synergistic antibacterial activity against Acinetobacter baumannii PR319 producing OXA-23/24/40 assessed as cefepime MIC at 4 ug/ml by broth microdilution method
# Format: functional
# Conditions: dose 4 µg/ml
row,SMILES,MIC
1,N#C[C@@H]1CC[C@@H]2CN1C(=O)N2OS(=O)(=O)[O-].[Na+],> 16 µg/mL

# Tested on: Klebsiella pneumoniae
# Assay: Synergistic antibacterial activity against Klebsiella pneumoniae 1315/2198 producing KPC-3 assessed as cefepime MIC at 4 ug/ml by broth microdilution method
# Format: functional
# Conditions: dose 4 µg/ml
# Procedure, shortened: (§1)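 Broth microdilution per CLSI guidelines, using custom frozen panels. […] Each partner drug was also tested alone. MICs were run in triplicate and the modal value is reported.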
row,SMILES,MIC
1,N#C[C@@H]1CC[C@@H]2CN1C(=O)N2OS(=O)(=O)[O-].[Na+],0.25 µg/mL

# Tested on: Acinetobacter baumannii
# Assay: Synergistic antibacterial activity against ADC deleted Acinetobacter baumannii transfected with pWH1266 OXA-23 assessed as cefepime MIC at 4 ug/ml by broth microdilution method
# Format: functional
# Conditions: dose 4 µg/ml
row,SMILES,MIC
1,N#C[C@@H]1CC[C@@H]2CN1C(=O)N2OS(=O)(=O)[O-].[Na+],2 µg/mL

# Tested on: Klebsiella pneumoniae
# Assay: Synergistic antibacterial activity against Klebsiella pneumoniae 935/1884 producing KPC-3 assessed as meropenem MIC at 4 ug/ml by broth microdilution method
# Format: functional
# Conditions: dose 4 µg/ml
row,SMILES,MIC
1,N#C[C@@H]1CC[C@@H]2CN1C(=O)N2OS(=O)(=O)[O-].[Na+],≤ 0.12 µg/mL

# Tested on: Klebsiella pneumoniae
# Assay: Synergistic antibacterial activity against Klebsiella pneumoniae 972/1910 producing KPC-3 assessed as cefepime MIC at 8 ug/ml by broth microdilution method
# Format: functional
# Conditions: dose 8 µg/ml
row,SMILES,MIC
1,N#C[C@@H]1CC[C@@H]2CN1C(=O)N2OS(=O)(=O)[O-].[Na+],0.25 µg/mL

# Tested on: Acinetobacter baumannii
# Assay: Synergistic antibacterial activity against Acinetobacter baumannii PR381 producing OXA-24/40 assessed as cefepime MIC at 4 ug/ml by broth microdilution method
# Format: functional
# Conditions: dose 4 µg/ml
row,SMILES,MIC
1,N#C[C@@H]1CC[C@@H]2CN1C(=O)N2OS(=O)(=O)[O-].[Na+],16 µg/mL

# Tested on: Klebsiella pneumoniae
# Assay: Synergistic antibacterial activity against Klebsiella pneumoniae 761/1723 producing KPC-3 assessed as meropenem MIC at 8 ug/ml by broth microdilution method
# Format: functional
# Conditions: dose 8 µg/ml
row,SMILES,MIC
1,N#C[C@@H]1CC[C@@H]2CN1C(=O)N2OS(=O)(=O)[O-].[Na+],≤ 0.12 µg/mL

# Tested on: Klebsiella pneumoniae
# Assay: Synergistic antibacterial activity against Klebsiella pneumoniae 776/1742 producing KPC-2 assessed as meropenem MIC at 8 ug/ml by broth microdilution method
# Format: functional
# Conditions: dose 8 µg/ml
row,SMILES,MIC
1,N#C[C@@H]1CC[C@@H]2CN1C(=O)N2OS(=O)(=O)[O-].[Na+],0.25 µg/mL

# Tested on: Klebsiella pneumoniae
# Assay: Synergistic antibacterial activity against Klebsiella pneumoniae 440/1360 producing KPC-2 assessed as cefepime MIC at 8 ug/ml by broth microdilution method
# Format: functional
# Conditions: dose 8 µg/ml
# Procedure, shortened: as §1
row,SMILES,MIC
1,N#C[C@@H]1CC[C@@H]2CN1C(=O)N2OS(=O)(=O)[O-].[Na+],0.25 µg/mL

# Tested on: Pseudomonas aeruginosa
# Assay: Synergistic antibacterial activity against Pseudomonas aeruginosa 715 assessed as meropenem MIC at 8 ug/ml by broth microdilution method
# Format: functional
# Conditions: dose 8 µg/ml
row,SMILES,MIC
1,N#C[C@@H]1CC[C@@H]2CN1C(=O)N2OS(=O)(=O)[O-].[Na+],16 µg/mL

# Tested on: Escherichia coli
# Assay: Synergistic antibacterial activity against Escherichia coli DH10B transfected with pBC SK (-) PDC-3 assessed as cefepime MIC at 4 ug/ml by broth microdilution method
# Format: functional
# Conditions: dose 4 µg/ml
# Procedure, shortened: as §1
row,SMILES,MIC
1,N#C[C@@H]1CC[C@@H]2CN1C(=O)N2OS(=O)(=O)[O-].[Na+],≤ 0.12 µg/mL

# Tested on: Klebsiella pneumoniae
# Assay: Synergistic antibacterial activity against Klebsiella pneumoniae 11978 producing OXA-48 assessed as cefepime MIC at 4 ug/ml by broth microdilution method
# Format: functional
# Conditions: dose 4 µg/ml
# Procedure, shortened: as §1
row,SMILES,MIC
1,N#C[C@@H]1CC[C@@H]2CN1C(=O)N2OS(=O)(=O)[O-].[Na+],0.5 µg/mL

# Tested on: Klebsiella pneumoniae
# Assay: Synergistic antibacterial activity against Klebsiella pneumoniae 761/1723 producing KPC-3 assessed as cefepime MIC at 8 ug/ml by broth microdilution method
# Format: functional
# Conditions: dose 8 µg/ml
# Procedure, shortened: as §1
row,SMILES,MIC
1,N#C[C@@H]1CC[C@@H]2CN1C(=O)N2OS(=O)(=O)[O-].[Na+],≤ 0.12 µg/mL

# Tested on: Pseudomonas aeruginosa
# Assay: Synergistic antibacterial activity against Pseudomonas aeruginosa 839 assessed as meropenem MIC at 4 ug/ml by broth microdilution method
# Format: functional
# Conditions: dose 4 µg/ml
row,SMILES,MIC
1,N#C[C@@H]1CC[C@@H]2CN1C(=O)N2OS(=O)(=O)[O-].[Na+],1 µg/mL

# Tested on: Acinetobacter baumannii
# Assay: Synergistic antibacterial activity against Acinetobacter baumannii PR319 producing OXA-23/24/40 assessed as cefepime MIC at 8 ug/ml by broth microdilution method
# Format: functional
# Conditions: dose 8 µg/ml
row,SMILES,MIC
1,N#C[C@@H]1CC[C@@H]2CN1C(=O)N2OS(=O)(=O)[O-].[Na+],> 16 µg/mL

# Tested on: Bacteria
# Assay: Inhibition of bacteria ADC-7 assessed as half life using nitrocefin as substrate
# Conditions: not given
row,SMILES,T1/2
1,N#C[C@@H]1CC[C@@H]2CN1C(=O)N2OS(=O)(=O)[O-].[Na+],12 min

# Tested on: Acinetobacter baumannii
# Assay: Synergistic antibacterial activity against Acinetobacter baumannii PR408 producing OXA-24/40 assessed as cefepime MIC at 8 ug/ml by broth microdilution method
# Format: functional
# Conditions: dose 8 µg/ml
row,SMILES,MIC
1,N#C[C@@H]1CC[C@@H]2CN1C(=O)N2OS(=O)(=O)[O-].[Na+],8 µg/mL
